In ChEMBL document CHEMBL4346701, “Synthesis and biological evaluation of tryptophan-derived rhodanine derivatives as PTP1B inhibitors and anti-bacterial agents” (Eur J Med Chem, 2019):
Values after ≈ are worked out from the molar mass of the structure shown.

Assays:
Staphylococcus aureus [1] = test: Antibacterial activity against Staphylococcus aureus RN4220 assessed as reduction in bacterial cell growth incubated for 24 hrs by ELISA; format: functional; conditions: RN4220, 24 h
Outline: (§1)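 MICs determined by serial dilution in 96-well microtiter plates. The strain panel included Gram-positive S. aureus strains and multidrug-resistant clinical isolates. Gatifloxacin, moxifloxacin, norfloxacin and oxacillin served as antibacterial positive controls.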

Staphylococcus aureus [2] = test: Potency index, ratio of MIC of gatifloxacin to MIC of compound for antibacterial activity against Staphylococcus aureus KCTC503 assessed as reduction in bacterial cell growth incubated for 24 hrs by ELISA; format: functional
Pseudomonas aeruginosa = test: Antibacterial activity against Pseudomonas aeruginosa 2742 assessed as reduction in bacterial cell growth incubated for 24 hrs by ELISA; format: functional; conditions: Pseudomonas aeruginosa, 2742, 24 h
Outline: (§2)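 MIC determined by serial dilution in 96-well microtiter plates. Strains used were E. coli 1924 and P. aeruginosa 2742 (Gram-negative), S. mutans 3289 (Gram-positive) and the fungus C. albicans 7535. Gatifloxacin, moxifloxacin, norfloxacin and oxacillin served as antibacterial reference agents, and fluconazole as the antifungal reference.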

Escherichia coli = test: Antibacterial activity against Escherichia coli 1924 assessed as reduction in bacterial cell growth incubated for 24 hrs by ELISA; format: functional; conditions: Escherichia coli, 1924, 24 h; outline: as §2
Staphylococcus aureus [3] = test: Antibacterial activity against Quinolone-resistant Staphylococcus aureus CCARM 3505 assessed as reduction in bacterial cell growth incubated for 24 hrs by ELISA; format: functional; conditions: CCARM 3505, 24 h; outline: as §1
Staphylococcus aureus [4] = test: Antibacterial activity against Quinolone-resistant Staphylococcus aureus CCARM 3519 assessed as reduction in bacterial cell growth incubated for 24 hrs by ELISA; format: functional; conditions: CCARM 3519, 24 h; outline: as §1
Candida albicans = test: Antifungal activity against Candida albicans 7535 assessed as reduction in bacterial cell growth incubated for 24 hrs by ELISA; format: functional; conditions: Candida albicans, 7535, 24 h; outline: as §2
Staphylococcus aureus [5] = test: Antibacterial activity against Methicillin-resistant Staphylococcus aureus CCARM 3167 assessed as reduction in bacterial cell growth incubated for 24 hrs by ELISA; format: functional; conditions: CCARM 3167, 24 h; outline: as §1
Streptococcus mutans = test: Antibacterial activity against Streptococcus mutans KCTC3289 assessed as reduction in bacterial cell growth incubated for 24 hrs by ELISA; format: functional; conditions: KCTC3289, 24 h; outline: as §2
Staphylococcus aureus [6] = test: Antibacterial activity against Staphylococcus aureus KCTC209 assessed as reduction in bacterial cell growth incubated for 24 hrs by ELISA; format: functional; conditions: KCTC209, 24 h; outline: as §1
Staphylococcus aureus [7] = test: Antibacterial activity against Methicillin-resistant Staphylococcus aureus CCARM 3506 assessed as reduction in bacterial cell growth incubated for 24 hrs by ELISA; format: functional; conditions: CCARM 3506, 24 h; outline: as §1
Staphylococcus aureus [8] = test: Antibacterial activity against Staphylococcus aureus KCTC503 assessed as reduction in bacterial cell growth incubated for 24 hrs by ELISA; format: functional; conditions: KCTC503, 24 h; outline: as §1
[9] = target: T1, Tyrosine-protein phosphatase non-receptor type 1 (Homo sapiens, UniProt P18031); test: Inhibition of human recombinant GST-tagged PTP1B expressed in Escherichia coli BL21 (DE3) using pNPP as substrate measured for 2 mins by colorimetric analysis
T1 sequence (P18031 whole entry): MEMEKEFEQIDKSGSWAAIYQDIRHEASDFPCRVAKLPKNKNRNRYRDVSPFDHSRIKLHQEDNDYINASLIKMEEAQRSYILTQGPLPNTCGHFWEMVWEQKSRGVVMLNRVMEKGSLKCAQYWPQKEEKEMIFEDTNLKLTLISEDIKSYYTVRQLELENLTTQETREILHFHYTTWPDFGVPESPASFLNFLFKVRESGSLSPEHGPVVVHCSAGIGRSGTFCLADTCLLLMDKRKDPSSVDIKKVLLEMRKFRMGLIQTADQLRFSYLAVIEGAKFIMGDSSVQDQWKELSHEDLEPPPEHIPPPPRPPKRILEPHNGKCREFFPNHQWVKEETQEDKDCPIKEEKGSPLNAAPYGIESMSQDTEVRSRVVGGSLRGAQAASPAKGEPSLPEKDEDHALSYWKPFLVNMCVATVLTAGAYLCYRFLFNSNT

[10] = target: T2, Tyrosine-protein phosphatase non-receptor type 2 (Homo sapiens, UniProt P17706); test: Inhibition of human recombinant GST-tagged TCPTP (catalytic domain […] residues) expressed in Escherichia coli BL21 (DE3) using pNPP as substrate measured for 2 mins by colorimetric analysis
T2 sequence (P17706 whole entry): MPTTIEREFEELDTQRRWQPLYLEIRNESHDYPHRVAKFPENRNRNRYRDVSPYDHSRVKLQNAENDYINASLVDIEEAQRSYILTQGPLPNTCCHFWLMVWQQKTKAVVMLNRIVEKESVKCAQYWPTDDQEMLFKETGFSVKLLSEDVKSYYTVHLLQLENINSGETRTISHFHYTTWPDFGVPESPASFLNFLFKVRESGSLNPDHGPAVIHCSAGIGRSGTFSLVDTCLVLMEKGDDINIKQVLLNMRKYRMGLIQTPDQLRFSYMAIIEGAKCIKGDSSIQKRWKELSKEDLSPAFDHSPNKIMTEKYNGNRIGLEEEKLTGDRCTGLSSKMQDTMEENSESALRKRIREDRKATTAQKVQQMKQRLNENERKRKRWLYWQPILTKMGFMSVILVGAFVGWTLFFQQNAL

[11] = target: T3, Tyrosine-protein phosphatase non-receptor type 11 (Homo sapiens, UniProt Q06124); test: Inhibition of human recombinant GST-tagged SHP2 (catalytic domain […] residues) expressed in Escherichia coli BL21 (DE3) using pNPP as substrate measured for 2 mins by colorimetric analysis
T3 sequence (Q06124 whole entry): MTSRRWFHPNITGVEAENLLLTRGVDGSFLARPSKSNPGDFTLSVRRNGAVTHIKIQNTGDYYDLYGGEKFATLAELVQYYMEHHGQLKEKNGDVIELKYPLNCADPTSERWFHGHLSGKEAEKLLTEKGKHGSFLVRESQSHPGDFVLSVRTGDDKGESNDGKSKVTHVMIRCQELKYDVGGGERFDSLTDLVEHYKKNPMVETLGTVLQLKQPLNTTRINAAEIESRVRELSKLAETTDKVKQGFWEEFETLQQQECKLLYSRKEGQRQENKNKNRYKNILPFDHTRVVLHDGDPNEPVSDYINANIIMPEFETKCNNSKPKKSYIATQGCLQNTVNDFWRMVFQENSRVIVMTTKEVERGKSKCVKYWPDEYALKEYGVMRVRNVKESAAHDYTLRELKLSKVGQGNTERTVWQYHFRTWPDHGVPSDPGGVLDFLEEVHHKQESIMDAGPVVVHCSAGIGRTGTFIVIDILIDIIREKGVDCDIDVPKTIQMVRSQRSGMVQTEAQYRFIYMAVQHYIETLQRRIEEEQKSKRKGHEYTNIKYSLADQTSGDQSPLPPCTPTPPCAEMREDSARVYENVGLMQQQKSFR
Outline: (§3)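 pNPP hydrolysis assay. IC50 was derived by regression analysis and given as mean ± SD of three replications.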

[12] = target: T4, M-phase inducer phosphatase 2 (Homo sapiens, UniProt P30305); test: Inhibition of human recombinant GST-tagged CDC25B expressed in Escherichia coli BL21 (DE3) using pNPP as substrate measured for 2 mins by colorimetric analysis; outline: as §3
T4 sequence (P30305 whole entry): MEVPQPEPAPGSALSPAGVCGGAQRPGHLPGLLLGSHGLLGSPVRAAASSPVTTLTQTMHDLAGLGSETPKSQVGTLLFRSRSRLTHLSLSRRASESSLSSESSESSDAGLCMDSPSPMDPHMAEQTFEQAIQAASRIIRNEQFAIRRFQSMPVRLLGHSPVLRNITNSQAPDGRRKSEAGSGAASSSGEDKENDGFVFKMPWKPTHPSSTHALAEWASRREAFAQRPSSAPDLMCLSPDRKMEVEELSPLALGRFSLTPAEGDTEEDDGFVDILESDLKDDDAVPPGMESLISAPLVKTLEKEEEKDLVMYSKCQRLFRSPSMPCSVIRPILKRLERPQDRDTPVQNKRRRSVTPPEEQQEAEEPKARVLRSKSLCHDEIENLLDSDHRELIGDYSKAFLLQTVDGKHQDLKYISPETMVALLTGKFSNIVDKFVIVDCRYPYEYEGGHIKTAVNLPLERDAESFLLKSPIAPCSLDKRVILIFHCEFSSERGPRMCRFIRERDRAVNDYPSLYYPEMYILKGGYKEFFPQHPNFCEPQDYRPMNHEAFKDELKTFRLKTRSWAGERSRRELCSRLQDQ

[13] = target: Tyrosine-protein phosphatase non-receptor type 6 (Homo sapiens, UniProt P29350); test: Inhibition of human recombinant GST-tagged SHP1 (catalytic domain 244 to 570 residues) expressed in Escherichia coli BL21 (DE3) using pNPP as substrate measured for 2 mins by colorimetric analysis; outline: as §3
Tyrosine-protein phosphatase non-receptor type 6, sequence (P29350 whole entry, the tested form may be a part): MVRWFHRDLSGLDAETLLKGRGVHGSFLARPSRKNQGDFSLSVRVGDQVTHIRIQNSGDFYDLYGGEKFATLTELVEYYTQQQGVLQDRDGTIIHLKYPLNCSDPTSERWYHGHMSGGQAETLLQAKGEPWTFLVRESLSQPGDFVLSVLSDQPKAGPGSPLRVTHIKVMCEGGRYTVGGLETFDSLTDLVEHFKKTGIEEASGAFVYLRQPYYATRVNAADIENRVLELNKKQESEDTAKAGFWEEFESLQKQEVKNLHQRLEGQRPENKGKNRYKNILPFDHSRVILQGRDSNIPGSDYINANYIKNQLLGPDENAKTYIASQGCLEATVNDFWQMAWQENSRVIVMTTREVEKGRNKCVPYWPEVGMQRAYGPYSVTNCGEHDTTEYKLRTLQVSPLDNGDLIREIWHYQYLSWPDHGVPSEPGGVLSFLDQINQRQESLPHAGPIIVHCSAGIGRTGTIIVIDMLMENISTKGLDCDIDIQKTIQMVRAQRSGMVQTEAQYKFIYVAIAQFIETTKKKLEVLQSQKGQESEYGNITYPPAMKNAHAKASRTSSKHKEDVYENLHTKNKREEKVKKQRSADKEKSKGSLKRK

Compound	MIC (Staphylococcus aureus [1]) [µg/mL]	Ratio (Staphylococcus aureus [2])	MIC (Pseudomonas aeruginosa) [µg/mL]	MIC (Escherichia coli) [µg/mL]	MIC (Staphylococcus aureus [3]) [µg/mL]	MIC (Staphylococcus aureus [4]) [µg/mL]	MIC (Candida albicans) [µg/mL]	MIC (Staphylococcus aureus [5]) [µg/mL]	MIC (Streptococcus mutans) [µg/mL]	MIC (Staphylococcus aureus [6]) [µg/mL]	MIC (Staphylococcus aureus [7]) [µg/mL]	MIC (Staphylococcus aureus [8]) [µg/mL]	IC50 [9] [µM]	IC50 [10] [µM]	IC50 [11] [µM]	IC50 [12] [µM]	IC50 [13] [µM]
O=C(O)C(Cc1c[nH]c2ccccc12)N1C(=O)/C(=C/c2cccc(OCc3ccc(Cl)cc3)c2)SC1=S (stereo unspecified)	2 (≈ 3.64 µM)	2	> 64	2 (≈ 3.64 µM)	2 (≈ 3.64 µM)	4 (≈ 7.29 µM)	> 64	2 (≈ 3.64 µM)	2 (≈ 3.64 µM)	2 (≈ 3.64 µM)	4 (≈ 7.29 µM)	2 (≈ 3.64 µM)	5.76				
O=C(O)C(Cc1c[nH]c2ccccc12)N1C(=O)/C(=C/c2ccc(OCc3ccccc3)cc2)SC1=S (stereo unspecified)	4 (≈ 7.77 µM)		> 64	8 (≈ 15.5 µM)	8 (≈ 15.5 µM)	8 (≈ 15.5 µM)	> 64	8 (≈ 15.5 µM)	4 (≈ 7.77 µM)	8 (≈ 15.5 µM)	8 (≈ 15.5 µM)	8 (≈ 15.5 µM)	5.52				
COc1cc(/C=C2\SC(=S)N(C(Cc3c[nH]c4ccccc34)C(=O)O)C2=O)ccc1OCc1ccccc1 (stereo unspecified)	8 (≈ 14.7 µM)		> 64	16 (≈ 29.4 µM)	8 (≈ 14.7 µM)	16 (≈ 29.4 µM)	> 64	8 (≈ 14.7 µM)	8 (≈ 14.7 µM)	8 (≈ 14.7 µM)	8 (≈ 14.7 µM)	8 (≈ 14.7 µM)	5.77				
COc1cc(/C=C2\SC(=S)N(C(Cc3c[nH]c4ccccc34)C(=O)O)C2=O)ccc1OCc1ccc(C)cc1 (stereo unspecified)	2 (≈ 3.58 µM)		> 64	2 (≈ 3.58 µM)	2 (≈ 3.58 µM)	8 (≈ 14.3 µM)	> 64	4 (≈ 7.16 µM)	2 (≈ 3.58 µM)	2 (≈ 3.58 µM)	2 (≈ 3.58 µM)	4 (≈ 7.16 µM)	3.6				
O=C(O)C(Cc1c[nH]c2ccccc12)N1C(=O)/C(=C/c2ccc3cc(OCc4ccc(F)cc4)ccc3c2)SC1=S (stereo unspecified)	1 (≈ 1.72 µM)		> 64	2 (≈ 3.43 µM)	2 (≈ 3.43 µM)	2 (≈ 3.43 µM)	> 64	2 (≈ 3.43 µM)	2 (≈ 3.43 µM)	4 (≈ 6.86 µM)	2 (≈ 3.43 µM)	2 (≈ 3.43 µM)	0.45	1.12	4.26	0.38	1.52
O=C(O)C(Cc1c[nH]c2ccccc12)N1C(=O)/C(=C/c2ccc(OCc3ccc(Cl)cc3Cl)cc2)SC1=S (stereo unspecified)	4 (≈ 6.85 µM)		> 64	8 (≈ 13.7 µM)	8 (≈ 13.7 µM)	16 (≈ 27.4 µM)	> 64	8 (≈ 13.7 µM)	8 (≈ 13.7 µM)	4 (≈ 6.85 µM)	8 (≈ 13.7 µM)	8 (≈ 13.7 µM)	3.38				
COc1cc(/C=C2\SC(=S)N(C(Cc3c[nH]c4ccccc34)C(=O)O)C2=O)ccc1OCc1ccc(Br)cc1 (stereo unspecified)	4 (≈ 6.41 µM)		> 64	8 (≈ 12.8 µM)	4 (≈ 6.41 µM)	8 (≈ 12.8 µM)	> 64	4 (≈ 6.41 µM)	8 (≈ 12.8 µM)	4 (≈ 6.41 µM)	4 (≈ 6.41 µM)	4 (≈ 6.41 µM)	3.18				
Cc1ccc(COc2ccc(/C=C3\SC(=S)N(C(Cc4c[nH]c5ccccc45)C(=O)O)C3=O)cc2)cc1 (stereo unspecified)	4 (≈ 7.57 µM)		> 64	8 (≈ 15.1 µM)	8 (≈ 15.1 µM)	16 (≈ 30.3 µM)	> 64	8 (≈ 15.1 µM)	4 (≈ 7.57 µM)	4 (≈ 7.57 µM)	8 (≈ 15.1 µM)	8 (≈ 15.1 µM)	5.93				
